Experimental data reported in ChEMBL document CHEMBL4665722, “Discovery of a novel selective water-soluble SMAD3 inhibitor as an antitumor agent” (Bioorg Med Chem Lett, 2020).
In brackets after ≈: the same amount, converted by molar mass. Activity calls are given as the source filed them. No cut-off for these calls is given here.

Experiments:
[1] = molecular target: Mothers against decapentaplegic homolog 2 (Homo sapiens) (UniProt Q15796); experiment: Inhibition of TGF-beta induced SMAD2 phosphorylation in human A549 cells at 5 to 10 uM pretreated with compound for 2 hrs followed by TGF-beta stimulation by Western blot analysis; assay type: cell-based; settings: dose microM 5-10, time 2.0 hrs
Mothers against decapentaplegic homolog 2 (Homo sapiens), sequence (Q15796 whole entry): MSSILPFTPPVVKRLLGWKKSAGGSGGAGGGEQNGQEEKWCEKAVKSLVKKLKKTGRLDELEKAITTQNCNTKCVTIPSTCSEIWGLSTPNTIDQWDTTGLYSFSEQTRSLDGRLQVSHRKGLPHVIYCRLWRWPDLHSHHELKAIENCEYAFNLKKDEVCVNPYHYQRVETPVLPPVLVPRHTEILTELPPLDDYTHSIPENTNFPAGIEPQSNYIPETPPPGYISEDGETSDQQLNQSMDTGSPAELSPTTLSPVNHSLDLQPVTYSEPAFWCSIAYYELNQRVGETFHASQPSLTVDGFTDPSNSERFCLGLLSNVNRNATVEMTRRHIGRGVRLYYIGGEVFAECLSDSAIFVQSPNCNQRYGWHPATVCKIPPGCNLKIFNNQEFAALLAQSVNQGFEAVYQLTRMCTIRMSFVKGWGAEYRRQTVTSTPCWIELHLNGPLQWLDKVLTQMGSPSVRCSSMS
Method in brief: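 A549 cells pre-treated 2 h at 5 and 10 μM, then stimulated with 1 ng/mL TGF-β for 30 min. Lysates probed by western blot for phospho-SMAD2, SMAD2, phospho-SMAD3 and SMAD3. GAPDH served as loading control.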

A549 = experiment: Cytotoxicity against human A549 cells assessed as inhibition of cell growth by MTT assay; assay type: functional; settings: read-out: TD50 (the source's name)
Method in brief: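 A549 cell growth measured by MTT assay. Value is the concentration giving 50% growth inhibition relative to controls, mean of three experiments.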

[2] = molecular target: Mothers against decapentaplegic homolog 3 (Homo sapiens) (UniProt P84022); settings: NIH3T3
Mothers against decapentaplegic homolog 3 (Homo sapiens), sequence (P84022 2-425 limits assumed): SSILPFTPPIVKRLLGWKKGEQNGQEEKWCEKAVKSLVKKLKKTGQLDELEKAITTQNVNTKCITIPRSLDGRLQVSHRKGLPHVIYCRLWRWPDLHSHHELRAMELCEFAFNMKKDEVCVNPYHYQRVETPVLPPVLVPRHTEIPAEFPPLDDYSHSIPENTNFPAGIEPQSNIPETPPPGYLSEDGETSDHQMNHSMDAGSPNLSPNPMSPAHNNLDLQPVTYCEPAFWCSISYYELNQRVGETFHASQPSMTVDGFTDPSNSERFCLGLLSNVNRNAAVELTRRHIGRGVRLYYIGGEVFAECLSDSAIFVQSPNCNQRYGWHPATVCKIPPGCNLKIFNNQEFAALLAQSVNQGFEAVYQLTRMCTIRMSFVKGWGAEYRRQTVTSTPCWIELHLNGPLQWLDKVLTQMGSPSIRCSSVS

[3] = Solubility of the compound in PBS buffer at pH 7.4; assay type: physicochemical
Method in brief: (§1)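 Solubility of free base or HCl salt measured in pure water and in phosphate buffer pH 7.4 at room temperature, quantified by HPLC.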

[4] = Solubility of the compound in water; assay type: physicochemical; method in brief: as §1
Mus musculus = experiment: Induction of NK-mediated antitumor immunity in ip dosed C57BL/6 mouse allografted with mouse Lewis lung carcinoma cells assessed as increase in NK cell infiltration in tumor by immunofluorescent staining based assay; settings: dose microg/g 1.25-5
Lewis lung carcinoma [5] = experiment: Antitumor activity against mouse Lewis lung carcinoma cells allografted in ip dosed C57BL/6 mouse assessed as reduction in tumor volume administered for 20 consecutive days; settings: dose microg/g 1.25-5, time 20.0 day
Lewis lung carcinoma [6] = experiment: Antitumor activity against mouse Lewis lung carcinoma cells allografted in ip dosed C57BL/6 mouse assessed as reduction in tumor weight administered for 20 consecutive days; settings: dose microg/g 1.25-5, time 20.0 day

Row | Structure (SMILES) | inhibition [1] | CC50 (A549) [µM] | solubility [3] [µg/mL] | other results
1 | COc1ccc(CN2CC/C(=C\c3c(-c4ccccc4)n(C)c4ncccc34)C2=O)cc1OC | inactive |  |  | 
2 | COc1cc2c(cc1OC)CN(C(=O)/C=C/c1c(-c3ccccc3)n(C)c3ncccc13)CC2.Cl |  | 18.7 | 6 | ED50 [2]: 4.53 µM; solubility [4]: 141 µg/mL
3 | Cc1nc(C)c(CN2CC/C(=C\c3c(-c4ccccc4)n(C)c4ncccc34)C2=O)nc1C [listing 1 of 2 here] | inactive |  |  | Activity (Mus musculus): Dose-dependent effect; Activity (Lewis lung carcinoma [5]): Dose-dependent effect; Activity (Lewis lung carcinoma [6]): Dose-dependent effect
4 | Cc1nc(C)c(CN2CC/C(=C\c3c(-c4ccccc4)n(C)c4ncccc34)C2=O)nc1C.Cl |  |  |  | solubility ([4]; water): > 94000 µg/mL
5 | Cc1nc(C)c(CN2CC/C(=C\c3c(-c4ccccc4)n(C)c4ncccc34)C2=O)nc1C [listing 2 of 2 here] |  | 22 | 14 (≈ 32 µM) | 
